This is a sample that favours compounds with a hit; in the whole collection about 1.8% have one here.
GRK2 inh: compounds blocking aptamer binding on GRK2 – biochemical, human GRK2, bead flow cytometry, HTS, primary screen | Beta-adrenergic receptor kinase 1 (Homo sapiens), P25098 | FAM-aptamer displacement from GRK2 | inhibition of aptamer binding, % at 10 µM | 330,000 tested, 0.59% active;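 active = inhibition of aptamer binding above 40%, roughly 3 SD of noise, on plates passing a quality check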;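 note: median bead fluorescence of bound FAM aptamer so fluorescent compounds give negative values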
ARNT TACC3 PPI: disruptors of ARNT/TACC3 protein interaction, primary screen, biochemical, AlphaScreen, single concentration; Transforming acidic coiled-coil-containing protein 3 (Homo sapiens), Q9Y6A5; AlphaScreen His-ARNT PAS-B/GST-TACC3 binding, luminescence; TACC3 fragment carries E629A point mutation; inhibition, % at 9.99 µM; 390,000 tested, 0.66% active;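 active = mean inhibition of replicates at least 50% and at least half of replicates each reaching 50%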;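 note: 0% = complete ARNT plus TACC3 wells and 100% = ARNT alone without TACC3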
CAL PDZ FP-1: CAL PDZ peptide-binding inhibitors, primary screen, biochemical, fluorescence polarization, Cer-tagged CAL PDZ, HTS. inhibition, % at 20 µM. Golgi-associated PDZ and coiled-coil motif-containing protein (Homo sapiens), Q9HD26. 330,000 tested, 0.02% active. AID 504414, 2011. purified CAL PDZ, TMR-peptide fluorescence polarization, 1 h;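 active = highest replicate inhibition of at least 40%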;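 note: plate controls were DMSO neutral control wells for no effect and unlabeled competitor peptide control wells for full effect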
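Read-out basis: mP drop reported as inhibition | Assay system: Tagged CAL PDZ protein CerCALP, purified | Benchmarks: Unlabelled peptide for full inhibition, DMSO wells as neutral | Schedule: 1 h incubation at room temperature before polarization reading | Buffer or medium: Sodium phosphate/NaCl buffer pH 7.4 with TCEP, IgG, Thesit | Doses: Single point, 20 µM | Measured by: Fluorescence polarization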
Tn7 DDE FP: inhibitors of Tn7 peptide binding to fibrin DD(E), primary screen, biochemical, fluorescence polarization, human fibrin, Tn7 probe; Fibrinogen beta chain (Homo sapiens), P02675; FP displacement of FITC-Tn7 peptide from fibrin DD(E); 0% = median of compound wells per plate; inhibition, % at 8.3 µM; 370,000 tested, 0.13% active; AID 720508, 2013;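 active = inhibition above the mean of compounds falling within the control limits plus 3 SD of them, cut at about 14% in these data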;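 note: 0% = plate median of compound wells and 100% = 10 µM Aha-Tn7 peptide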
Target sequence (P02675 whole entry, looked up): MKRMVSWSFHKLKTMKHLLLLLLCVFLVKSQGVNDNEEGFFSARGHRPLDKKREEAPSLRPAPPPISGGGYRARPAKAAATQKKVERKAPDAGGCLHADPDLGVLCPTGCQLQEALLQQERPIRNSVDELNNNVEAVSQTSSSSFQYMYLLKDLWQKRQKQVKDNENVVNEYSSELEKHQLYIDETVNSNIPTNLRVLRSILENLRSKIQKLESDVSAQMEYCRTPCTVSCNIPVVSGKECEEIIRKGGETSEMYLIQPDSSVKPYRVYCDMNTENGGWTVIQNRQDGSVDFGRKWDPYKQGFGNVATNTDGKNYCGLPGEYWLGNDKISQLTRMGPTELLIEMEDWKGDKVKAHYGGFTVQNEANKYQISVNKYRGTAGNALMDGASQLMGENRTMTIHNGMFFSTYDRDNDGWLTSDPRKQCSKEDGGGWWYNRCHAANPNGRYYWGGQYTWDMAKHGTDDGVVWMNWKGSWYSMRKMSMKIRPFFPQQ
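Assay system: human fibrin DD(E). Input: DD(E) 2 µM final. Medium: Tris buffer with calcium and detergent, pH 7.8. Compound dosing: single point at 8.3 µM. Timing: 10 min plus 3 h, room temperature. Technique: fluorescence polarization of the labelled Tn7 tracer. Read-out: percent inhibition. Replicates: singlicate testing.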
CAL PDZ FP-2: untagged CAL PDZ binding inhibitors, primary screen, biochemical, fluorescence polarization, HTS; Golgi-associated PDZ and coiled-coil motif-containing protein (Homo sapiens), Q9HD26; purified CAL PDZ, TMR-peptide fluorescence polarization, 1 h; inhibition, % at 24.9 µM; 300,000 tested, 0.92% active; AID 602252, 2012;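 active = mean inhibition of at least 30% with at least half of replicates also reaching 30%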;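 note: 0% = DMSO neutral control and 100% = excess unlabeled competitor peptide PRC23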
DDE Tn6 FP inh: inhibitors of Tn6 peptide binding to fibrin DD(E), primary screen, biochemical, fluorescence polarization, human fibrin, Tn6 probe; Fibrin DD(E) TRITC-Tn6 fluorescence polarization displacement; Fibrinogen beta chain (Homo sapiens), P02675; AID 720509, 2013; inhibition, % at 8.3 µM; 370,000 tested, 0.21% active;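 active = inhibition above a per-campaign cutoff: mean of compounds within control limits plus 3 SD, cut at about 15% in these data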;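 note: 0% = median of all compound wells on the plate and 100% = blocking peptide control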
An asterisk follows results filed as active; · = not tested or not shown; ! = not active in a repeat.

SMILES | GRK2 inh | ARNT TACC3 PPI | CAL PDZ FP-1 | Tn7 DDE FP | CAL PDZ FP-2 | DDE Tn6 FP inh
COc1ccc(S(=O)(=O)Nc2ccc3c(c2)CC(=O)N([C@H](C)CO)C[C@@H](C)[C@H](CN(C)C(=O)Nc2ccccc2)O3)cc1 | · | 0.6 | · | · | · | ·
COc1ccc2ccccc2c1/C=N/N1C(=O)CSC1=S | 5.0 | -15.0 | -1.2 | -9.6 | -3.7 | -6.0
CSCCC(NC(N)=O)C(=O)NCc1ccccc1Cl (stereo not given) | 10.0 | -1.9 | · | 3.6 | 38.2* | -4.3
Oc1cccc(/C=N/Nc2ccc(Cl)nn2)c1 | 15.0 | 14.2 | -1.4 | 1.6 | -2.4 | -2.5
O=C(NC(=S)NNC(=O)c1ccccc1O)c1ccccc1 | 2.0 | 55.0* | 0.5 | -1.8 | 0.0 | 0.1
COc1ccc(-n2c(SCC(=O)Nc3ccccc3-c3ccccc3)nnc2-c2ccco2)cc1 | · | · | · | 2.1 | · | -7.0
O=C(COc1ccc(Cl)cc1)Nc1nnc(C2=COCCO2)o1 | 0.0 | 47.0* | -0.9 | 7.7 | -1.2 | -4.3
CC1CCCN(C(=O)Cn2cnc3c2c(=O)n(C)c(=O)n3C)C1 (stereo not given) | 11.0 | -4.4 | · | -7.8 | 35.9* | 2.2
Cc1coc2c(C)c3oc(=O)c(CC(=O)N[C@@H](CC(C)C)C(=O)O)c(C)c3cc12 | 1.0 | -7.0 | -1.0 | -2.4 | -3.6 | -5.2
CCCC#Cc1cnc2c(c1)C(=O)N([C@@H](C)CO)C[C@H](C)[C@@H](CN(C)C(=O)Nc1ccccc1OC)O2 | · | 0.6 | · | · | · | ·
CN(C)S(=O)(=O)c1cccc(NC(=S)N/N=C/c2ccc(O)c(O)c2O)c1 | · | 68.7* | -3.4 | -1.3 | 2.5 | -14.2
C(=N\Nc1nc2ccccc2[nH]1)/C1CCCCC1 | 0.0 | 45.9* | -1.5 | 1.8 | 3.9 | -4.9
CC(=O)NC(c1ccc(C)cc1)c1cc(Cl)c2cccnc2c1O (stereo not given) | 2.0 | 5.5 | -18.4 | -6.0 | -4.4 | -3.3
C=CCNC(=O)/C(=C\c1ccco1)NC(=O)c1ccco1 | 2.0 | -4.3 | -2.7 | 5.5 | 64.8* | -8.2
COP(=O)(O)C(COCCC(CC(C)C)NC(=O)OCc1ccccc1[N+](=O)[O-])NC(=O)OCc1ccccc1 (stereo not given) | · | · | · | 12.8 | · | -2.4
C[C@@H]1CN([C@H](C)CO)C(=O)c2cc(NC(=O)Nc3ccc(C(F)(F)F)cc3)ccc2O[C@H]1CN(C)Cc1ccc(C(F)(F)F)cc1 | · | -6.8 | · | · | · | ·
COc1cc(NC(=O)c2cccs2)ccc1NC(=O)Cc1ccccc1 | 0.0 | 1.9 | -0.6 | 0.9 | 42.4* | -2.7
COC/C=C/C1=CC2=CC(=O)C(C)(OC(=O)C3CCCC3)C(=O)C2=CO1 (stereo not given) | 4.0 | 4.3 | 3.7 | -5.8 | -2.5 | 2.2
O=C(NCCc1ccccc1)OCc1cn(Cc2cc(F)ccc2F)nn1 | · | · | · | 4.0 | · | 2.5
NCCc1cnc[nH]1 | 2.0 | 73.2*! | -0.3 | 4.4 | -1.9 | 1.9
CCOC(=O)NC(=O)/C(C#N)=C\Nc1ccc(Cl)cc1Cl | 0.0 | -6.4 | -0.1 | -3.2 | 3.1 | -2.4
CCOc1cc(N2CCOCC2)c(OCC)cc1NC(=O)c1cc(C)cc(C)c1 | 0.0 | -2.4 | 0.6 | -1.6 | 76.1* | -4.2

Assay outcomes deposited in PubChem by several laboratories.
